Results: ChEMBL document CHEMBL3352487, “Synthesis, antibacterial activity, and biological evaluation of formyl hydroxyamino derivatives as novel potent peptide deformylase inhibitors against drug-resistant bacteria” (Eur J Med Chem, 2014)
≈ marks a conversion by molar mass, not a printed value.

What was measured:
[1] = AUC (0 to infinity) in Sprague-Dawley rat at 25 mg/kg, po; assay type: ADME, organism-based; design: dose 25 mg/kg, route oral, time infinity; conditions: plasma
Staphylococcus aureus [2] = assay: Antimicrobial activity against Staphylococcus aureus OXFORD after 24 hrs by broth microdilution method; assay type: functional
Method in brief: (§1)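 Broth microdilution following NCCLS M7-A4, using ATCC strains and clinical isolates from a provincial hospital.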

Enterococcus faecalis = assay: Antimicrobial activity against Enterococcus faecalis Isolate 1 after 24 hrs by broth microdilution method; assay type: functional; conditions: Isolate 1, 24 h
Method in brief: (§2)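 Broth microdilution following NCCLS M7-A4; ATCC strains and clinical isolates from a provincial hospital.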

[3] = Oral bioavailability in Sprague-Dawley rat at 25 mg/kg; assay type: ADME, organism-based; conditions: in vivo
Staphylococcus aureus [4] = assay: Antimicrobial activity against Staphylococcus aureus WCUH29 after 24 hrs by broth microdilution method; assay type: functional; conditions: WCUH29, 24 h; method in brief: as §2
Enterococcus faecium = assay: Antimicrobial activity against Enterococcus faecium X7501 after 24 hrs by broth microdilution method; assay type: functional; conditions: X7501, 24 h; method in brief: as §2
Staphylococcus aureus [5] = assay: Antimicrobial activity against methicillin-susceptible Staphylococcus aureus after 24 hrs by broth microdilution method; assay type: functional; method in brief: as §2
Streptococcus pneumoniae [6] = assay: Antimicrobial activity against Streptococcus pneumoniae ERY2 after 24 hrs by broth microdilution method; assay type: functional; conditions: ERY2, 24 h; method in brief: as §2
[7] = AUC (0 to t) in Sprague-Dawley rat at 5 mg/kg, iv; assay type: ADME, organism-based; design: dose 5 mg/kg, route intravenous; conditions: plasma
Streptococcus pyogenes [8] = assay: Antimicrobial activity against Streptococcus pyogenes 1307006P after 24 hrs by broth microdilution method; assay type: functional; method in brief: as §2
Escherichia coli [9] = assay: Antimicrobial activity against Escherichia coli isolate 1 after 24 hrs by broth microdilution method; assay type: functional; conditions: isolate 1, 24 h; method in brief: as §2
Escherichia coli [10] = assay: Antimicrobial activity against Escherichia coli isolate 2 after 24 hrs by broth microdilution method; assay type: functional; conditions: isolate 2, 24 h; method in brief: as §2
[11] = AUC (0 to t) in Sprague-Dawley rat at 25 mg/kg, po; assay type: ADME, organism-based; design: dose 25 mg/kg, route oral; conditions: plasma
[12] = Cmax in Sprague-Dawley rat at 25 mg/kg, po; assay type: ADME, organism-based; design: dose 25 mg/kg, route oral; conditions: in vivo
Streptococcus pyogenes [13] = assay: Antimicrobial activity against Streptococcus pyogenes 1308007P after 24 hrs by broth microdilution method; assay type: functional; method in brief: as §2
Haemophilus influenzae [14] = assay: Antimicrobial activity against Haemophilus influenzae H128 after 24 hrs by broth microdilution method; assay type: functional; conditions: H128, 24 h; method in brief: as §2
Staphylococcus aureus [15] = assay: Antimicrobial activity against methicillin-resistant Staphylococcus aureus after 24 hrs by broth microdilution method; assay type: functional; method in brief: as §1
[16] = AUC (0 to infinity) in Sprague-Dawley rat at 5 mg/kg, iv; assay type: ADME, organism-based; design: time infinity, dose 5 mg/kg, route intravenous; conditions: plasma
Staphylococcus aureus [17] = assay: Antimicrobial activity against Staphylococcus aureus after 24 hrs by broth microdilution method; assay type: functional; method in brief: as §2
[18] = Volume of distribution at steady state in Sprague-Dawley rat at 5 mg/kg, iv; assay type: ADME, organism-based; design: dose 5 mg/kg, route intravenous; conditions: in vivo, read-out: Vdss
[19] = Clearance in Sprague-Dawley rat at 5 mg/kg, iv; assay type: ADME, organism-based; design: dose 5 mg/kg, route intravenous; conditions: in vivo
[20] = test system: Staphylococcus epidermidis; assay: Antimicrobial activity against Staphylococcus epidermidis after 24 hrs by broth microdilution method; assay type: functional; method in brief: as §2
Haemophilus influenzae [21] = assay: Antimicrobial activity against AcrA-deficient Haemophilus influenzae H128 after 24 hrs by broth microdilution method; assay type: functional; conditions: H128, 24 h; method in brief: as §2
Streptococcus pneumoniae [22] = assay: Antimicrobial activity against Streptococcus pneumoniae N1387 after 24 hrs by broth microdilution method; assay type: functional; conditions: N1387, 24 h; method in brief: as §2
[23] = Mean residence time (0 to t) in Sprague-Dawley rat at 25 mg/kg, po; assay type: ADME, organism-based; design: dose 25 mg/kg, route oral; conditions: in vivo
Escherichia coli [24] = assay: Antimicrobial activity against Escherichia coli isolate 3 after 24 hrs by broth microdilution method; assay type: functional; conditions: isolate 3, 24 h; method in brief: as §2
Streptococcus pneumoniae [25] = assay: Antimicrobial activity against Streptococcus pneumoniae 1629 after 24 hrs by broth microdilution method; assay type: functional; conditions: Streptococcus pneumoniae, 1629, 24 h; method in brief: as §2
Haemophilus influenzae [26] = assay: Antimicrobial activity against Haemophilus influenzae Q1 after 24 hrs by broth microdilution method; assay type: functional; conditions: Q1, 24 h; method in brief: as §2
hERG (KCNH2) [27] = biological target: T1, hERG (KCNH2) (Homo sapiens, UniProt Q12809); assay: Inhibition of human ERG at 10 uM
T1 sequence (Q12809 whole entry): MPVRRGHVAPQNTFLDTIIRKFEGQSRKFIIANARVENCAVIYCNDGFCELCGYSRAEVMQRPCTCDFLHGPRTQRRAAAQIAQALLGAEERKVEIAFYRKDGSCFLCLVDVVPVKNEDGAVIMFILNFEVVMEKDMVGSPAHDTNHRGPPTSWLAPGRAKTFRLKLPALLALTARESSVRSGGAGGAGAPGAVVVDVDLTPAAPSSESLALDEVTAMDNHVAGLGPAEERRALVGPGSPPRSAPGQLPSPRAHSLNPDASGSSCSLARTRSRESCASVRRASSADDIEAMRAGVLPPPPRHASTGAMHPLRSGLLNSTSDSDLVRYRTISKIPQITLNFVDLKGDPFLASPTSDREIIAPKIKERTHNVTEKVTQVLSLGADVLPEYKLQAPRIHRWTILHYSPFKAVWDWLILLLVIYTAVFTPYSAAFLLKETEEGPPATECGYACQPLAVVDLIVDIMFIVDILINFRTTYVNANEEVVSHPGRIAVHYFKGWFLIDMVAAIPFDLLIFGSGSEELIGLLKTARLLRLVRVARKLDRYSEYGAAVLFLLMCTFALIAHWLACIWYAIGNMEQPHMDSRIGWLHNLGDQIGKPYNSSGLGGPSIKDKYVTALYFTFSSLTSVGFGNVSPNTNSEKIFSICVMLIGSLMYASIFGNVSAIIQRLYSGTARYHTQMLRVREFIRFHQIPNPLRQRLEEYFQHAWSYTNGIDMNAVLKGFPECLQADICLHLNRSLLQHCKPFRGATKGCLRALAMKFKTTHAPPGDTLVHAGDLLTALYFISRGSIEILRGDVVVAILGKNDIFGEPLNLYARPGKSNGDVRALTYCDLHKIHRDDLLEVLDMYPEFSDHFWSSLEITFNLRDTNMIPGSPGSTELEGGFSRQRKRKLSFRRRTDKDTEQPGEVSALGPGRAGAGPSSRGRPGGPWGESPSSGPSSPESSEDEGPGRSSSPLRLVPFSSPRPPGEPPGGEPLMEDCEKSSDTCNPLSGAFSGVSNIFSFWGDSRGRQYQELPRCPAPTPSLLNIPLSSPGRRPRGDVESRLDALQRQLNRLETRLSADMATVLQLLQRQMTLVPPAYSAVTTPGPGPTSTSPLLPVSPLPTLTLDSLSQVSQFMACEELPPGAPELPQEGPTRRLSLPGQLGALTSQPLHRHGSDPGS

[28] = Mean residence time (0 to t) in Sprague-Dawley rat at 5 mg/kg, iv; assay type: ADME, organism-based; design: dose 5 mg/kg, route intravenous; conditions: in vivo
[29] = Half life in Sprague-Dawley rat at 5 mg/kg, iv; assay type: ADME, organism-based; design: dose 5 mg/kg, route intravenous; conditions: in vivo
[30] = Tmax in Sprague-Dawley rat at 25 mg/kg, po; assay type: ADME, organism-based; design: dose 25 mg/kg, route oral; conditions: in vivo
hERG (KCNH2) [31] = biological target: T1, hERG (KCNH2); assay: Inhibition of human ERG at 1 uM
Moraxella catarrhalis = assay: Antimicrobial activity against Moraxella catarrhalis 1502 after 24 hrs by broth microdilution method; assay type: functional; conditions: Moraxella catarrhalis, 1502, 24 h; method in brief: as §2
[32] = Half life in Sprague-Dawley rat at 25 mg/kg, po; assay type: ADME, organism-based; design: dose 25 mg/kg, route oral; conditions: in vivo

Compound	MIC (Staphylococcus aureus [2]) [µg/mL]	MIC (Enterococcus faecalis) [µg/mL]	MIC (Staphylococcus aureus [4]) [µg/mL]	MIC (Enterococcus faecium) [µg/mL]	MIC (Staphylococcus aureus [5]) [µg/mL]	MIC (Streptococcus pneumoniae [6]) [µg/mL]	MIC (Streptococcus pyogenes [8]) [µg/mL]	MIC (Escherichia coli [9]) [µg/mL]	MIC (Escherichia coli [10]) [µg/mL]	MIC (Streptococcus pyogenes [13]) [µg/mL]	MIC (Haemophilus influenzae [14]) [µg/mL]	MIC (Staphylococcus aureus [15]) [µg/mL]	MIC (Staphylococcus aureus [17]) [µg/mL]	MIC [20] [µg/mL]	MIC (Haemophilus influenzae [21]) [µg/mL]	MIC (Streptococcus pneumoniae [22]) [µg/mL]	MIC (Escherichia coli [24]) [µg/mL]	MIC (Streptococcus pneumoniae [25]) [µg/mL]	MIC (Haemophilus influenzae [26]) [µg/mL]	MIC (Moraxella catarrhalis) [µg/mL]	also measured
O=CN(O)C[C@@H](CC1CCCC1)C(=O)N1CC=C[C@H]1C(=O)Nc1ccc(F)c[n+]1[O-]	0.5 (≈ 1.19 µM)	2 (≈ 4.76 µM)	0.125 (≈ 0.297 µM)	1 (≈ 2.38 µM)	0.5 (≈ 1.19 µM)	0.25 (≈ 0.595 µM)	0.25 (≈ 0.595 µM)	64 (≈ 152 µM)	32 (≈ 76.1 µM)	0.5 (≈ 1.19 µM)	2 (≈ 4.76 µM)	0.25 (≈ 0.595 µM)	0.25 (≈ 0.595 µM)	0.25 (≈ 0.595 µM)	≤ 0.06	0.125 (≈ 0.297 µM)	64 (≈ 152 µM)	0.5 (≈ 1.19 µM)	1 (≈ 2.38 µM)	≤ 0.06	AUC(0-inf) [1]: 1810 ng·h/mL; bioavailability [3]: 22.4%; AUC(0-t) [7]: 1610 ng·h/mL; AUC(0-t) [11]: 1630 ng·h/mL; Cmax [12]: 956 ng/mL; AUC(0-inf) [16]: 1620 ng·h/mL; Vd [18]: 1.6 L/kg; clearance [19]: 51.7 mL/min/kg; MRT last [23]: 2.01 h; inhibition at 10 µM (hERG (KCNH2) [27]): 0.89%; MRT last [28]: 30.2 min; half-life [29]: 48.4 min; Tmax [30]: 22.5 min; inhibition at 1 µM (hERG (KCNH2) [31]): 1.15%; half-life [32]: 155 min
Cc1cnc(NC(=O)[C@@H]2C=CCN2C(=O)[C@H](CC2CCCC2)CN(O)C=O)s1	0.25 (≈ 0.615 µM)	2 (≈ 4.92 µM)	≤ 0.06	0.5 (≈ 1.23 µM)	0.25 (≈ 0.615 µM)	0.5 (≈ 1.23 µM)	0.25 (≈ 0.615 µM)	16 (≈ 39.4 µM)	16 (≈ 39.4 µM)	0.5 (≈ 1.23 µM)	2 (≈ 4.92 µM)	0.125 (≈ 0.307 µM)	0.0312 (≈ 0.0769 µM)	0.0625 (≈ 0.154 µM)	≤ 0.06	0.25 (≈ 0.615 µM)	32 (≈ 78.7 µM)	0.5 (≈ 1.23 µM)	2 (≈ 4.92 µM)	≤ 0.06	AUC(0-inf) [1]: 12300 ng·h/mL; bioavailability [3]: 52.3%; AUC(0-t) [7]: 4700 ng·h/mL; AUC(0-t) [11]: 12200 ng·h/mL; Cmax [12]: 4560 ng/mL; AUC(0-inf) [16]: 4700 ng·h/mL; Vd [18]: 1.37 L/kg; clearance [19]: 18.6 mL/min/kg; MRT last [23]: 3.39 h; inhibition at 10 µM (hERG (KCNH2) [27]): 15.9%; MRT last [28]: 74.4 min; half-life [29]: 161 min; Tmax [30]: 37.5 min; inhibition at 1 µM (hERG (KCNH2) [31]): 5.38%; half-life [32]: 199 min
O=CN(O)C[C@@H](CC1CCCC1)C(=O)N1CC=C[C@H]1C(=O)Nc1ccc(F)cc1	1 (≈ 2.48 µM)	2 (≈ 4.96 µM)	0.125 (≈ 0.31 µM)	1 (≈ 2.48 µM)	0.5 (≈ 1.24 µM)	1 (≈ 2.48 µM)	0.25 (≈ 0.62 µM)	32 (≈ 79.3 µM)	64 (≈ 159 µM)	0.25 (≈ 0.62 µM)	2 (≈ 4.96 µM)	0.25 (≈ 0.62 µM)	0.25 (≈ 0.62 µM)	1 (≈ 2.48 µM)	≤ 0.06	0.5 (≈ 1.24 µM)	32 (≈ 79.3 µM)	1 (≈ 2.48 µM)	2 (≈ 4.96 µM)	≤ 0.06	
O=CN(O)C[C@@H](CC1CCCC1)C(=O)N1CC=C[C@H]1C(=O)Nc1ccccc1	1 (≈ 2.59 µM)	> 64	0.125 (≈ 0.324 µM)	1 (≈ 2.59 µM)	4 (≈ 10.4 µM)	1 (≈ 2.59 µM)	0.25 (≈ 0.649 µM)	32 (≈ 83 µM)	32 (≈ 83 µM)	0.5 (≈ 1.3 µM)	2 (≈ 5.19 µM)	1 (≈ 2.59 µM)	4 (≈ 10.4 µM)	0.5 (≈ 1.3 µM)	≤ 0.06	0.5 (≈ 1.3 µM)	64 (≈ 166 µM)	2 (≈ 5.19 µM)	2 (≈ 5.19 µM)	≤ 0.06	
